Source: PubChem BioAssay
Compounds with a hit are over-represented: about 3.3% of the library has one in this group of screens.
FAK inh = inhibitors of human focal adhesion kinase | Q05397 | biochemical FAK kinase activity assay | inhibition, %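 (tested at 7 µM)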 | 97,000 tested, 0.84% active;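 further: 0% = DMSO and 100% = reference compound high control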
Measles CPE = protection of cells from measles virus | 140,000 tested, 1.5% active | protection (pct of control), % at 4 µM | Measles virus-infected cells, CPE protection, absorbance; in the data active means protection mostly above about 24%, no sharp cut-off; inactive means mostly below about 26%
IL1B NFkB pot = enhances IL-1B driven NFkB nuclear translocation | HUVEC IL-1B NFkB p65 nuclear translocation imaging | activation, % at 2 µM | 94,000 tested, 0.3% active;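 active means activation above 40%, about the mean plus 3 SD, also judged a hit on visual image review; inconclusive means activation above 40% but not a hit on visual review; inactive means activation not above 40% and no visual hit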;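 further: percent activation is computed from the nuclear over cytoplasmic p65 intensity ratio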
HIV Rev-RRE inh = disrupts HIV-1 Rev binding to RRE RNA. P05866. Rev peptide-RRE RNA binding, FRET. inhibition, % at 8 µM. 97,000 tested, 0.79% active. AID 704;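 active means inhibition above the screen-wide mean plus 3 SD, cut at about 35% in these data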;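 further: 0% = median DMSO wells and 100% = median Neomycin B control wells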
Target sequence (P05866 whole entry, looked up): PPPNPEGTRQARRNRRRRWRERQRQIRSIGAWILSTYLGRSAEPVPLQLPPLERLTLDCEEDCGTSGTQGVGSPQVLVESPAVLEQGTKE
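Assay system: labelled RRE RNA duplex and labelled Rev peptide / Medium: HEPES pH 7.5 salt buffer with EDTA / Reagent: labelled Rev peptide / Schedule: 5 + 15 min at 25 °C / Signal: FRET, excitation 480 nm, emission 540 nm donor and 671 nm acceptor / Benchmarks: DMSO and neomycin B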
HUVEC tox IL1B = toxic to HUVEC cells under IL-1B stimulation | AID 845 | cell count reduction, % at 2 µM | HUVEC cell count loss, Hoechst imaging, IL-1B stimulated | 94,000 tested, 0.41% active;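 active means cell count reduction more than 3 SD above the screen-wide mean, cut at about 70% in these data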;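 further: normalized per plate to untreated control cells as the no-loss baseline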
IL1B NFkB inh = blocks IL-1B driven NFkB nuclear translocation in HUVEC cells. HUVEC IL-1B NFkB p65 nuclear translocation imaging. inhibition, % at 2 µM. 94,000 tested, 0.43% active. AID 796;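 active means inhibition above about 30% together with a positive call from visual inspection of the well image, limit read from the data; inconclusive means inhibition above a set limit but visual check negative; inactive means inhibition not above a set limit, visual check negative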;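 further: nuclear over cytoplasmic p65 intensity ratio measured by imaging; 0% = IL-1B stimulated DMSO wells and 100% = unstimulated DMSO wells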
FAK inh conf = confirmation of human focal adhesion kinase (FAK) inhibitors; shares compounds with FAK inh; FAK kinase biochemical inhibition assay; inhibition, % at 7 µM; 750 tested, 28% active
Starred values were filed as active, the others as inactive. Unless noted, no stated cut-off is given here; in the data, active means inhibition above about 19%; inactive means the rest.

How did CCN1CCCC1CNc1ncnc2c1[nH]c1ccc(Cl)cc12 (stereo not given) do in these assays?
FAK inh: 21*; Measles CPE: 38; IL1B NFkB pot: 5; HIV Rev-RRE inh: 6; HUVEC tox IL1B: 10; IL1B NFkB inh: -5; FAK inh conf: 2

How did CCOc1cc(/C=C2/NC(=S)NC2=O)ccc1OCc1ccc([N+](=O)[O-])cc1 do in these assays?
FAK inh: 41*; Measles CPE: 4; IL1B NFkB pot: 1; HIV Rev-RRE inh: 25; HUVEC tox IL1B: -12; IL1B NFkB inh: -1; FAK inh conf: 22*

What do the screens show for `CC(=O)Nc1ccc(S(=O)(=O)N[C@@H](C)C(=O)OCc2ccc(Cl)cc2)cc1`?
Measles CPE: 20

How did S=c1[nH]nc(-c2cccc(Cl)c2)n1CCN1CCCCC1 do in these assays?
Measles CPE: 4

How did O=C(NCCCN1CCCCCC1)c1ccc(CS(=O)(=O)Cc2ccccc2F)o1 do in these assays?
FAK inh: 25*; Measles CPE: 2; IL1B NFkB pot: 31; HIV Rev-RRE inh: 8; HUVEC tox IL1B: -8; IL1B NFkB inh: -31; FAK inh conf: 30*

What do the screens show for `CCn1c(SCc2ccc(Cl)cc2)nc2nc3c(cc2c1=O)CCCC3`?
Measles CPE: 19

What do the screens show for `COC(=O)c1[nH]c2ccc(C)cc2c1NC(=O)CN1CCCc2ccccc21`?
FAK inh: 20*; Measles CPE: 5; IL1B NFkB pot: 12; HIV Rev-RRE inh: 17; HUVEC tox IL1B: -36; IL1B NFkB inh: -12; FAK inh conf: 22*

What do the screens show for `CCOC(=O)c1ccc(NC(=O)CSc2nc(C)cc(=O)[nH]2)cc1`?
FAK inh: 20*; Measles CPE: 5; IL1B NFkB pot: 7; HIV Rev-RRE inh: -3; HUVEC tox IL1B: 3; IL1B NFkB inh: -7; FAK inh conf: 5

What do the screens show for `CCN(CC)S(=O)(=O)c1ccc(N2CCOCC2)c(NC(=O)Cc2cccc3ccccc23)c1`?
Measles CPE: 5

Results for Cc1nn2c(c1-c1ccccc1)NC1=C(C(=O)CCC1)C2c1ccccc1 (stereo not given) ?
FAK inh: 25*; Measles CPE: 14; IL1B NFkB pot: 1; HIV Rev-RRE inh: 6; HUVEC tox IL1B: -7; IL1B NFkB inh: -2; FAK inh conf: 22*

How did CSc1nc(SCCO)c2sc3nc(-c4ccco4)c4c(c3c2n1)CC(C)(C)OC4 do in these assays?
FAK inh: 28*; Measles CPE: 2; IL1B NFkB pot: 4; HIV Rev-RRE inh: 3; HUVEC tox IL1B: -18; IL1B NFkB inh: -4; FAK inh conf: 1

What do the screens show for `O=C(OCCN(C1=NS(=O)(=O)c2ccccc21)c1ccccc1Cl)c1ccc(Cl)cc1`?
FAK inh: 0; Measles CPE: 5; IL1B NFkB pot: -5; HIV Rev-RRE inh: 19; HUVEC tox IL1B: 7; IL1B NFkB inh: 5

What do the screens show for `CC(=O)Nc1ccc2[nH]c(C)cc(=O)c2c1`?
FAK inh: 81*; Measles CPE: 8; HIV Rev-RRE inh: 7; FAK inh conf: 6

What do the screens show for `O=C(c1ccccc1)N1CN2CN(C(=O)c3ccccc3)CC([N+](=O)[O-])(C2)C1`?
Measles CPE: 22

How did CC1(C)COC(c2ccc(F)c([N+](=O)[O-])c2)=N1 do in these assays?
Measles CPE: 6

How did O=C(N/N=C/C=C/c1ccccc1)c1cc2c(ccc3ccccc32)o1 do in these assays?
FAK inh: 42*; Measles CPE: 4; IL1B NFkB pot: 1; HIV Rev-RRE inh: -21; HUVEC tox IL1B: 9; IL1B NFkB inh: 0; FAK inh conf: 17

Results for CCOC(=O)c1c(C)nc(SCC(N)=O)c(C#N)c1-c1ccccc1 ?
Measles CPE: 9

Results for Cc1n[nH]c(C)c1CCCOc1ccccc1 ?
FAK inh: 50*; Measles CPE: 10; IL1B NFkB pot: 1; HIV Rev-RRE inh: 1; HUVEC tox IL1B: -29; IL1B NFkB inh: 1; FAK inh conf: 3
